Rev-erbA mod – modulators of human Rev-erb alpha DNA binding; P20393; Rev-erbα–FITC-DNA binding, fluorescence polarization, 90 min; activity, % at 10 µM; hit rate 0.79% among 370,000;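 active = activity above about 14%, limit read from the data; passing the limit was not always enough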;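 also: 0% = DMSO wells with 35 nM protein and 100% = DMSO wells with 750 nM protein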
Target sequence (P20393 whole entry, looked up): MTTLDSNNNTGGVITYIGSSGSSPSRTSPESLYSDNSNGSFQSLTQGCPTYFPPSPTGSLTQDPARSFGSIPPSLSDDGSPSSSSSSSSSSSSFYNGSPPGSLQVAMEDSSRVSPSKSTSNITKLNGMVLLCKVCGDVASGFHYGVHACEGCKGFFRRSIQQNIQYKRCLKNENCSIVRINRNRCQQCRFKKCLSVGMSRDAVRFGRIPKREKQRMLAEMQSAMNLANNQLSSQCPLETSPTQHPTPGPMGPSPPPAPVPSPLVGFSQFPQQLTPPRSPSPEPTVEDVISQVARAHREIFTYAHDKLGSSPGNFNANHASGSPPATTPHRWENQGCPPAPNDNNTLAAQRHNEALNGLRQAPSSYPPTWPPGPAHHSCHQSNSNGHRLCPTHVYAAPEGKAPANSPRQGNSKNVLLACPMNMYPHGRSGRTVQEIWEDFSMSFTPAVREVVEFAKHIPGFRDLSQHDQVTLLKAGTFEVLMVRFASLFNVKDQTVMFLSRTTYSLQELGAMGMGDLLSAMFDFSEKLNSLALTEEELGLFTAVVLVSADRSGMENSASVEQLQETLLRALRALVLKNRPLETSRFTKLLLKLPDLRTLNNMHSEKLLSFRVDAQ
PG9 binder – binds the HIV-1 gp120 antibody PG9; TR-FRET gp120-PG9 antibody binding; inhibition, % at 6.7 µM; hit rate 0.43% among 360,000; AID 624416; in the data active = inhibition above about 8.5%
NR2E3 ag-1 – NR2E3 (human) agonism; Q9Y5X4; GST-NR2E3/biotin-RetCOR TR-FRET, 1536-well; inhibition of corepressor binding, % at 4.78 µM; hit rate 0.12% among 320,000; AID 2300;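 active = percent inhibition above the cutoff of mean plus 3 SD of all tested compounds, set per screening campaign, cut at about 20% in these data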;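 also: 0% = DMSO wells and 100% = biotin wells as full block of FRET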
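Material: NR2E3–RetCOR corepressor complex / Incubation: Compound–protein incubation for 5 h at 4 °C / Dosing: compound at 4.8 µM, single dose / Detection: time-resolved FRET / Benchmarks: high control biotin, low control 0.6% DMSO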
NR2E3 ag-2 – human photoreceptor-specific nuclear receptor agonism; Q9Y5X4; CHO-S Gal4-NCOR/VP16-NR2E3 two-hybrid, luciferase; inhibition of corepressor binding, % at 3.98 µM; hit rate 0.35% among 360,000; AID 602229;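 active = inhibition above the mean of all tested compounds plus 3 SD, cut at about 70% in these data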;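 also: 0% = DMSO with NR2E3 transfected cells and 100% = cells lacking NR2E3 construct; higher means lower luciferase signal from less NR2E3 corepressor binding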
PG9 bind confirm – confirmation of small molecules binding HIV-1 gp120 antibody PG9; TR-FRET PG9 antibody binding, biochemical; shares compounds with PG9 binder; inhibition, % at 6.7 µM; hit rate 90% among 1,500; in the data active = inhibition above about 9%
PGV04 Ab binding – binds control antibody PGV04 in PG9 binder counter-screen; shares compounds with PG9 binder; TR-FRET PGV04 antibody-gp120 binding, biochemical; inhibition, % at 6.7 µM; hit rate 95% among 1,500; AID 651604; in the data active = inhibition above about 9.5%
Starred values were filed as active, the others as inactive; / = not tested or not shown. In the library only some 1.4% were active in any assay of this set; here they are far more common.

SMILES	Rev-erbA mod	PG9 binder	NR2E3 ag-1	NR2E3 ag-2	PG9 bind confirm	PGV04 Ab binding
CCc1cccc(CC)c1NC(=O)Cn1c(-c2ccccc2Cl)nc2ccccc21	1	17*	7	-33	19*	25*
CCC(C(=O)NC1CCCCC1)n1c2ccccc2c2nc(=O)cc(C)n21 (stereo not drawn)	-1	16*	-2	-11	8	9.5*
CC(=O)N1CCN(C2=Nc3ccccc3Sc3ccccc32)CC1	0	/	/	/	/	/
CC(=O)/C(=N/Nc1ccccc1)N1CCOCC1	-5	-3	-2	2	/	/
O=C(O)c1cc2ccccc2c2c1C(=O)c1ccccc1-2	5	-6	/	-3	/	/
Cn1c(C(=O)Nc2ccc(Cl)cc2)cc2cc(Cl)ccc21	3	14*	0	-12	9.2*	16*
Cc1c(Cl)cnc(NC(=O)COC(=O)c2ccc3c(c2)OCO3)c1Cl	-1	28*	2	-10	16*	30*
Cc1ccc(-c2nsc(SCC(=O)NCc3ccc4c(c3)OCO4)n2)cc1	1	16*	6	-42	18*	21*
O=C(Cn1ccccc1=S)c1ccc(Cl)c(Cl)c1	-3	0	0	-21	/	/
CCCc1cc(=O)n2[nH]c(-c3cccc(Br)c3)cc2n1	23	16*	3	-119	18*	29*
CON(C)S(=O)(=O)c1ccc2c(c1)N(Cc1ccc(C)cc1)C(=O)C1CCCN21 (stereo not drawn)	12	10*	7	-13	19*	27*
COc1ccc(Br)cc1-c1nc(CCl)cs1	6	10*	13	1	16*	20*
O=C(O)c1cnn(-c2nc(-c3ccc(Br)cc3)cs2)c1C(F)(F)F	3	9.6*	8	-137	13*	23*
COc1ccc(C)cc1NC(=O)COC(=O)c1ccc2c(c1)OCCO2	-3	2	0	-13	/	/
O=S(=O)(c1ccc(F)c(F)c1F)N1CCN(c2ncnc3sccc23)CC1	0	11*	/	22	8	16*
Cc1ccc(NC(=O)COC(=O)c2cc(Cl)ccc2Cl)c(Br)c1	4	22*	9	-10	31*	40*
Cc1ccc(S(=O)(=O)N(C)[C@H]2C[C@H]3c4cc(N5CCOCC5)ccc4CCN3C[C@H]2[C@H](C)O)cc1	-3	/	/	/	/	/
CC(=O)N1CC(C)Sc2ccc(S(=O)(=O)NC3CCCCC3)cc21 (stereo not drawn)	3	-2	-1	41	/	/
CCn1c(=O)cc(OCC(=O)N2CCCCCC2)c2ccccc21	-3	1	-1	-3	/	/
Cc1cccc(C)c1NC(=O)CN(C)C(=O)CCc1nc2sc3c(c2c(=O)[nH]1)CCCC3	3	2	2	-4	/	/
N/C(=N\c1nc2ccccc2o1)NC(=O)c1ccccc1NC(=O)c1ccccc1	18	11*	1	-17	11*	19*
Cc1cc(N2C(=O)C(O)=C(C(=O)c3ccco3)C2c2ccc(Cl)cc2)no1 (stereo not drawn)	-2	16*	17	-2	30*	41*
CC1=C2N=C(N)N(Cc3ccccc3)C(Cc3ccccc3)C2n2c(=O)n(-c3ccccc3)c(=O)n2C1 (stereo not drawn)	-4	/	/	/	/	/
CCN(CC)c1ccc2cc(C(=O)Nc3ccccn3)c(=O)oc2c1	-9	1	5	-134	/	/
Cc1ccc(OCC(=O)c2cc(C)n(C)c2C)c([N+](=O)[O-])n1	-11	-2	-1	26	/	/
C[C@@H]1CN([C@@H](C)CO)C(=O)CCCn2nncc2CO[C@H]1CN(C)C(=O)Nc1ccc(F)cc1	4	0	/	-2	/	/
OC[C@@H]1CN(Cc2cccc(C(F)(F)F)c2)C[C@H](n2cnc3c(NCc4ccncc4)ncnc32)O1	1	0	/	15	/	/
Cc1cc(C(=O)NC2CCCc3c2cnn3-c2ccccc2F)nc(C)n1 (stereo not drawn)	-7	-2	2	-14	/	/
COC(=O)CCC(=O)NC(=S)Nc1sc(C)c(C)c1C(N)=O	12	36*	13	2	33*	42*
